Source: PubChem BioAssay
Tn6 DDE FP: disrupts Tn6 cyclic peptide binding to fibrin D-Dimer-E complex; hit rate 0.21% among 370,000; P02675; Fibrin DD(E) TRITC-Tn6 fluorescence polarization displacement; inhibition, % at 8.3 µM;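 active = inhibition above a per-campaign cutoff: mean of compounds within control limits plus 3 SD, cut at about 15% in these data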;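 note: 0% = median of all compound wells on the plate and 100% = blocking peptide control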
Target sequence (P02675 whole entry, looked up): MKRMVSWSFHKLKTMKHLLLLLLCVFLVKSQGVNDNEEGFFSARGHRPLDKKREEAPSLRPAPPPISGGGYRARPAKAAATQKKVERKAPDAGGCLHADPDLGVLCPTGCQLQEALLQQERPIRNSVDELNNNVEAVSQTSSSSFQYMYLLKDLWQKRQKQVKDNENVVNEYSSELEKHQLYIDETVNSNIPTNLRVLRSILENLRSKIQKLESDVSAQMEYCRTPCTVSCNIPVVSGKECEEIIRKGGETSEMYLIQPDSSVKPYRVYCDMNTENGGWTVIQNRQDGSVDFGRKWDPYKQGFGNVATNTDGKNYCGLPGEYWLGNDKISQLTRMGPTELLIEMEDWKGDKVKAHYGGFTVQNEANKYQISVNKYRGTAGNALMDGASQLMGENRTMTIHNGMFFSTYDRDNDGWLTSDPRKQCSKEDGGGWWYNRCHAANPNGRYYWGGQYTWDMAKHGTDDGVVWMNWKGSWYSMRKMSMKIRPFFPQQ
SKN-1 block: blocks SKN-1 activity in C. elegans. C. elegans VP596 Pgst-4::GFP/RFP ratio, acrylamide-induced, 24 h. inhibition, % at 21.8 µM. hit rate 0.49% among 360,000. AID 624304;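 active = interference check ratio from 0.5 to 1.5 plus GFP to RFP signal ratio inhibition reaching or exceeding a fixed threshold, cut at about 30% in these data, passing the limit was not always enough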
Tn7 DDE FP: disrupts Tn7 cyclic peptide binding to fibrin D-Dimer-E complex; hit rate 0.13% among 370,000; FP displacement of FITC-Tn7 peptide from fibrin DD(E); 0% = median of compound wells per plate; AID 720508; inhibition, % at 8.3 µM; P02675;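 active = inhibition above the mean of compounds falling within the control limits plus 3 SD of them, cut at about 14% in these data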;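 note: 0% = plate median of compound wells and 100% = 10 µM Aha-Tn7 peptide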
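assay system = human clot-derived fibrin DD(E) complex | quantity = Fibrin-DD(E) at 2 µM final | timing = 10 min preincubation, 3 h with tracer, room temperature | signal = fluorescence polarization | measure = percent inhibition | benchmarks = high control wells with 10 µM unlabelled Aha-Tn7 peptide (full inhibition) | replicates = singlicate testing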
Neddylation inh: cullin neddylation inhibition. TR-FRET cullin neddylation, biochemical. calls only at 25 µM. hit rate 0.58% among 360,000; in the data active = inhibition above about 36%
MT1-MMP act inh: MT1-MMP (human) activation inhibition. HT1080 RFP-PRO-GFP cells, GFP/RFP ratio fluorescence, overnight; percent of plate control window, DMSO zero. hit rate 0.061% among 360,000. GFP/RFP ratio change, % at 20 µM;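 active = GFP/RFP ratio change of at least 30% with cell ATP level not reduced by more than half and red fluorescence within 50% of control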
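Material: RFP-PRO-GFP reporter HT1080 cells. Dosing: single-point 20 µM compound, 1% DMSO. Controls: DMSO and RFP-L50D-GFP cell wells. Timing: cells overnight before dosing, compound overnight, 37 °C, 5% CO2. Measure: GFP/RFP fluorescence ratio.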
KLK7 zymogen act: proKLK7 (human) activation, primary screen; AID 652039; purified proKLK7, EDANS-DABCYL substrate fluorescence; 100% is mature enzyme control, 0% vehicle; hit rate 0.9% among 370,000; activation, % at 7 µM; P49862;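 active = activation above the mean of all tested compounds plus 3 SD, computed per campaign excluding outliers beyond control limits, cut at about 13% in these data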
Target sequence (P49862 whole entry, looked up): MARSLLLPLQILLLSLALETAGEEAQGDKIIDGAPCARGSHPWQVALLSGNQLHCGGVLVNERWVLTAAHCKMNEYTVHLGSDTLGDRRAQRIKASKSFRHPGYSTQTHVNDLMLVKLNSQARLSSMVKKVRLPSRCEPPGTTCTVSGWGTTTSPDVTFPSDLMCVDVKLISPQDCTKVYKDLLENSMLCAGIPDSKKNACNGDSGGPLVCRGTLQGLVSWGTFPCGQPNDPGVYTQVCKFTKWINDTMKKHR
proKLK7 act conf: proKLK7 activation, confirmation. hit rate 68% among 3,200. activation, % at 7 µM. AID 686949. purified proKLK7, EDANS-DABCYL substrate fluorescence; scaled: vehicle 0, mature enzyme 100. shares compounds with KLK7 zymogen act;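 active = activation, as change over the incubation, above the mean of all tested compounds plus 3 SD, cut at about 13% in these data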
EDANS-DABCYL int: counter-screen for kallikrein-7 activators: EDANS-DABCYL optical interference | hit rate 80% among 3,200 | EDANS-DABCYL substrate fluorescence interference, no enzyme, 4 h; solvent 0%, active enzyme control 100% | shares compounds with KLK7 zymogen act | AID 686952 | activation, % at 7 µM;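 active = activation above the all-compound mean plus 3 SD, ignoring values outside control-based bounds, cut at about 4.8% in these data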;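 note: value is the 4 h activation minus the activation read at time zero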
EDANS interf: optically interferes with EDANS-DABCYL fluorescence, kallikrein-7 activator counter-screen. shares compounds with KLK7 zymogen act. EDANS-DABCYL peptide fluorescence interference, no enzyme. EC50, µM. hit rate 20% among 250;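 active = compounds that raise the fluorescence signal in this interference counterscreen, with EC50 at or below 10 µM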;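 note: intact quenched peptide substrate alone read at 355 nm excitation and 520 nm emission; signal is fluorescence gain from T0 to T4 after four hours at room temperature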
Starred values were filed as active, the others as inactive; i = inactive; · = no result shown. Most compounds without a hit are left out; they make up all but 2.2% or so of the library.

SMILES | Tn6 DDE FP | SKN-1 block | Tn7 DDE FP | Neddylation inh | MT1-MMP act inh | KLK7 zymogen act | proKLK7 act conf | EDANS-DABCYL int | others
COc1ccc(C2CC(c3ccccc3)=NN2C(=O)COC(=O)CNC(=O)c2ccccc2)cc1 (stereo not drawn) | 8.9 | 5.5 | 1.0 | i | 2.0 | -0.3 | · | ·
Cc1ccccc1-c1ccc2c(c1)[C@@H]1C[C@H](N(C)CC3CCCCC3)[C@H]([C@H](C)O)CN1CC2 | 0.2 | · | 5.3 | · | · | 12.6* | 5.7 | 7.1*
Cn1c(=O)c2cc(NC(=O)CCc3cccnc3)ccc2n1Cc1ccc(F)cc1 | -3.1 | 15.3 | 0.6 | · | -1.7 | 12.9* | 7.1 | 14.0*
COC(=O)[C@@]12CCCCN1[C@H](c1ccc(-c3ccc(Cl)c(Cl)c3)c(OC)c1)[C@@H]1C(=O)N(C)C(=O)[C@@H]12 | -3.0 | 5.5 | 11.7 | i | -2.6 | -0.6 | · | ·
CCOC(=O)CC(=O)CSc1nc(C)cc(-c2cccnc2)c1C#N | -2.7 | -8.0 | -7.7 | i | 3.1 | 35.3* | 97.8* | 71.8* | EDANS interf=5.51*
O=C(O)c1cc(-c2ccc(Cl)s2)nc2ccccc12 | -1.4 | 6.7 | 1.9 | · | 3.2 | 47.4* | 36.3* | 41.5*
Cc1ccccc1NC(=O)CSc1ccc(-c2ccco2)nn1 | -1.5 | 7.7 | -0.6 | i | 3.3 | 0.2 | · | ·
COc1cccc(Nc2nc(C(N)CO)cs2)n1 (stereo not drawn) | -0.4 | 16.6 | -3.3 | i | -3.0 | 0.1 | · | ·
COc1ccc2oc(-c3ccco3)cc(=O)c2c1 | 9.3 | 25.6 | -4.6 | · | -6.2 | 57.3* | 73.7* | 71.3*
Cc1cc(SC2CCOC2=O)nc2ccccc12 (stereo not drawn) | 2.8 | -3.3 | 5.7 | i | -0.1 | -0.2 | · | ·
NC(=O)c1sc2cc(C(F)(F)F)cnc2c1-c1cccs1 | 4.6 | 3.3 | 1.9 | i | 3.5 | 0.4 | · | ·
O=C(O)c1cc(-c2cccc(Cl)c2)nc2nc(N3CCCCC3)sc12 | -1.7 | -6.3 | 1.8 | i | 7.3 | 26.1* | 30.9* | 31.0*
N=c1c(C(=O)NCCc2ccccc2)cc2c(=O)n3ccccc3nc2n1CCCN1CCOCC1 | -1.7 | 8.8 | -4.4 | · | 1.1 | 29.2* | 7.9 | 7.7*
O=C(NCc1ccncc1)c1ccc(Oc2ccccc2)cc1 | -2.9 | 14.8 | -1.0 | i | -12.3 | -0.2 | · | ·
CC1CN(C(=O)c2cc3c(=O)n4ccccc4nc3n2C)CC(C)O1 (stereo not drawn) | 4.7 | -16.0 | -1.5 | · | 0.9 | 79.1* | 75.2* | 70.7*
Cc1ccc(S(=O)(=O)NCC(=O)N(CC2CCCO2)C(C(=O)NC2CCCCC2)C(C)C)cc1 (stereo not drawn) | 0.5 | 14.7 | -11.8 | i | -0.7 | -0.5 | · | ·
CCOC(=O)CNc1c(-c2ccc(F)cc2)nc2cnccn12 | 3.9 | -9.1 | 2.5 | · | -3.9 | 65.4* | 63.0* | 64.6*
COC(=O)c1ccc(N2C(c3cc(OC)cc(OC)c3)=Cc3ccc(-c4cccnc4)cc3C2CC(=O)C2CC2)cc1 (stereo not drawn) | 6.3 | 20.1 | 1.9 | · | -0.9 | 61.7* | 28.5* | -9.7 | EDANS interf=>69.5
CN(Cc1cccs1)c1ncnc2ccc(-c3ccc4c(c3)OCO4)cc12 | -4.0 | · | 7.6 | · | · | · | · | ·
CCOc1cc(/C=N/NC(=O)C(=O)N/N=C/c2ccc(O)c(OCC)c2)ccc1O | 3.2 | 18.4 | -1.7 | i | -2.2 | 15.9* | -21.5 | -8.3
Cc1ccccc1OCC(=O)N/N=C/c1cccc(Oc2ccc([N+](=O)[O-])cc2[N+](=O)[O-])c1 | 3.1 | 5.9 | 2.9 | i | -10.2 | 0.5 | · | ·
NC(=S)c1csc(CCNC(=O)c2ccccc2)n1 | -11.0 | 7.1 | 0.4 | i | -0.2 | -0.4 | · | ·
COC(=O)c1[nH]c2ccccc2c1NC(=O)CN1CCN(C/C=C/c2ccccc2)CC1 | 0.6 | 1.0 | 2.3 | i | 2.0 | 0.4 | · | ·
CCCN1CCN(CCCNC(=O)c2cc3c(=O)[nH]c4ccc(C)cc4c3s2)CC1 | 9.1 | 11.1 | -3.8 | · | 3.8 | 21.4* | -16.5 | -14.3
O=C(COC(=O)CCS(=O)(=O)c1ccccc1)Nc1ccccc1 | 4.0 | 0.7 | 7.2 | i | -3.6 | -0.5 | · | ·
SMILES | Tn6 DDE FP | SKN-1 block | Tn7 DDE FP | Neddylation inh | MT1-MMP act inh | KLK7 zymogen act | proKLK7 act conf | EDANS-DABCYL int | others
Nc1nc(OCc2ccccc2)c2[nH]cnc2n1 | -4.3 | 4.9 | -7.8 | i | 3.6 | 0.0 | · | ·
CCC(C)(C)NC(=O)C1CCN(S(=O)(=O)c2cccs2)CC1 | 3.3 | 14.9 | 3.7 | i | 0.1 | 0.2 | · | ·
c1ccc2c(NC3=NCCCCS3)cccc2c1 | 2.4 | 8.1 | 2.2 | i | -6.0 | 0.3 | · | ·
CCOC(=O)c1cc2c(=O)n3cccc(C)c3nc2n(CCOC)c1=NC(C)=O | -1.4 | 10.1 | -7.3 | · | -0.4 | 15.2* | 10.5 | 9.4*
O=c1[nH]cccc1-c1nc2ccccc2[nH]1 | -3.6 | 8.4 | -3.8 | · | -3.2 | 56.0* | 65.8* | 75.2*
O=C(CC(=O)Nc1ccc(Br)cc1)Nc1ccc(Br)cc1 | -3.1 | 4.8 | 3.5 | i | 2.4 | 0.1 | · | ·
COc1ccc(OC)c(/C=N/NC(=O)C(O)c2ccccc2)c1 (stereo not drawn) | 9.3 | 16.7 | 3.5 | · | 1.2 | 40.5* | 34.2* | 35.9*
CCc1cccc2cc3c(N)c(C(=O)Nc4ccc(S(=O)(=O)N5CCCC5)cc4)sc3nc12 | 2.7 | 13.5 | -3.9 | i | -189.2 | 119.2* | 61.6* | 56.9*
Cc1ccc(OCCSc2nc3ccccc3n2CC(=O)O)cc1 | -2.5 | -2.1 | -2.1 | i | 2.5 | -0.1 | · | ·
COc1ccccc1/C=C/C=C(\C#N)C(=O)NC(C)c1ccccc1 (stereo not drawn) | 5.6 | -9.7 | -4.8 | i | 6.2 | -0.8 | · | ·
COCCCNc1nc2ccccc2nc1NS(=O)(=O)c1ccc(C)cc1 | 4.9 | 1.3 | 5.3 | i | -3.5 | 2.9 | · | ·
Cc1nc(Nc2ccncc2)c2oc3ccccc3c2n1 | 1.3 | -13.2 | 5.7 | i | -11.4 | 0.9 | · | ·
COc1ccc(OC(=O)c2cccc([N+](=O)[O-])c2)c(C(=O)/C=C/c2cccs2)c1 | 3.1 | 4.3 | -9.5 | i | -2.3 | 24.9* | 20.3* | 14.9* | EDANS interf=i
COc1ccc2nc(-c3ccc(Cl)cc3)cc(C(=O)O)c2c1 | 2.5 | 2.0 | 3.2 | · | 5.7 | 25.3* | 27.1* | 43.7*
C=CCc1c(O)c(CC)cc2c(C)cc(=O)oc12 | -3.7 | -0.5 | -3.9 | · | -2.3 | 90.1* | 60.5* | 65.8*
CCOC(=O)C1CCN(C(=O)c2cc3c(=O)n4ccccc4nc3n2C)CC1 | -8.7 | -1.4 | -3.9 | · | -0.3 | 78.0* | 64.1* | 64.2*
CC(C)(C)n1nnnc1C(c1ccccc1)N1CCN(c2ccc(C(F)(F)F)cn2)CC1 (stereo not drawn) | -1.6 | 14.4 | 1.6 | i | -7.2 | 0.5 | · | ·
